In ChEMBL document CHEMBL1221385, “Iminoheterocycles as gamma-secretase modulators” (Bioorg Med Chem Lett, 2010):

Assays:
Gamma-secretase = assay: Inhibition of gamma secretase-mediated amyloid beta42 production in HEK293 cells; assay type: cell-based, Homo sapiens
In short: (§1)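 HEK293 cells stably transfected with APP (Swedish plus London mutations, pcDNA3.1) treated with compound for 5 h; Aβ in conditioned medium read by MSD sandwich immunoassay: Aβ42 with TAG-G2-11/biotin-4G8, Aβ40 with TAG-G2-10/biotin-4G8, total Aβ with TAG-W02/biotin-4G8. IC50 from Aβ42; ratio is total Aβ over Aβ42.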

[1] = Selectivity ratio of total amyloid beta to amyloid beta 42; in short: as §1
[2] = AUC (0 to 6 hrs) in rat at 10 mg/kg, po; assay type: ADME, organism-based; parameters: time < 6 hr, dose 10 mg/kg, route oral; conditions: plasma
In short: (§2)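 Rats given a single 10 mg/kg oral dose. Plasma sampled over 0–6 h for AUC and Cmax, with the time of Cmax recorded. Brain level (ng/g) and brain:plasma concentration ratio taken at 6 h.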

[3] = Selectivity ratio of drug level in brain to plasma in rat at 10 mg/kg, po after 6 hrs; assay type: ADME, organism-based; parameters: dose 10 mg/kg, route oral; conditions: read-out: BPR; in short: as §2
[4] = Drug level in rat brain at 10 mg/kg, po after 6 hrs; assay type: ADME, organism-based; parameters: dose 10 mg/kg, route oral; conditions: read-out: Drug uptake; in short: as §2
[5] = Cmax in rat at 10 mg/kg, po after 1 hr; assay type: ADME, organism-based; parameters: dose 10 mg/kg, route oral; conditions: in vivo; in short: as §2
Rattus norvegicus [6] = assay: Reduction in amyloid beta 42 level in po dosed rat CSF; parameters: scale not given: the % may be the effect or the level left
[7] = AUC (0 to 6 hrs) in po dosed rat; assay type: ADME, organism-based; parameters: time < 6 hr, route oral; conditions: plasma; in short: as §2
Mus musculus [8] = assay: Reduction in amyloid beta 42 level in transgenic CRND8 mouse plasma at 30 mg/kg, po; assay type: functional; parameters: scale not given: the % may be the effect or the level left
In short: (§3)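 CRND8 transgenic mice dosed orally at 30 mg/kg. Plasma Aβ42 and total Aβ sampled 3 h after dosing.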

Mus musculus [9] = assay: Reduction in total amyloid beta level in CRND8 transgenic mouse plasma at 30 mg/kg, po; assay type: functional; parameters: scale not given: the % may be the effect or the level left; in short: as §3
Mus musculus [10] = assay: Reduction in amyloid beta 42 level in CRND8 transgenic mouse cortical at 30 mg/kg, po; assay type: functional; parameters: scale not given: the % may be the effect or the level left
[11] = Cmax in rat at 10 mg/kg, po after 2 hrs; assay type: ADME, organism-based; parameters: dose 10 mg/kg, route oral; conditions: in vivo; in short: as §2
Brain = assay: Drug level in rat brain at 30 mg/kg, po; conditions: in vivo, read-out: Drug uptake
Plasma = assay: Drug level in rat plasma at 30 mg/kg, po; conditions: in vivo
Rattus norvegicus [12] = assay: Reduction in amyloid beta 42 level in rat CSF at 30 mg/kg, po; parameters: scale not given: the % may be the effect or the level left
Rattus norvegicus [13] = assay: Reduction in amyloid beta 42 level in rat CSF at 100 mg/kg, po; parameters: scale not given: the % may be the effect or the level left

| SMILES | IC50 (Gamma-secretase) [nM] | Ratio [1] | also measured |
| --- | --- | --- | --- |
| COCCNC1=N/C(=C\c2ccc(-n3cnc(C)c3)c(OC)c2)C(=O)N1[C@@H](C)c1ccc(F)cc1 | 301 | 66 |  |
| COc1cc(/C=C2\N=C(NCCCO)N([C@@H](C)c3ccc(F)cc3)C2=O)ccc1-n1cnc(C)c1 | 163 | 141 |  |
| COc1cc(/C=C2\N=C3NCCC(c4ccc(F)cc4)N3C2=O)ccc1-n1cnc(C)c1 (single isomer, unassigned; (+)) | 106 | 188 |  |
| CCN1CC(c2ccc(F)cc2)N2C(=O)/C(=C/c3ccc(-n4cnc(C)c4)c(OC)c3)N=C12 (single isomer, unassigned; (-)) | 56 | 159 |  |
| CCCCNC1=N/C(=C\c2ccc(-n3cnc(C)c3)c(OC)c2)C(=O)N1[C@@H](C)c1ccc(F)cc1 | 258 | 78 |  |
| CCNC1=N/C(=C\c2ccc(-n3cnc(C)c3)c(OC)c2)C(=O)N1[C@H](CCO)c1ccc(F)cc1 | 171 | 117 |  |
| COc1cc(/C=C2\N=C(NCC3CC3)N([C@@H](C)c3ccc(F)cc3)C2=O)ccc1-n1cnc(C)c1 | 250 | 71 |  |
| CNC1=N/C(=C\c2ccc(-n3cnc(C)c3)c(OC)c2)C(=O)N1[C@@H](C)c1ccc(F)cc1 | 411 | 25 |  |
| COc1cc(/C=c2/c(=O)n([C@@H](C)c3ccc(F)cc3)c3n2CCCN=3)ccc1-n1cnc(C)c1 | 7100 |  |  |
| COc1cc(/C=C2\N=C(N)N([C@H](CCO)c3ccc(F)cc3)C2=O)ccc1-n1cnc(C)c1 | 229 | 87 |  |
| COc1cc(/C=C2\N=C(NCCCO)N([C@H](C)c3ccc(F)cc3)C2=O)ccc1-n1cnc(C)c1 | 111 | 153 |  |
| COc1cc(/C=C2\N=C(N3CCCCC3)N([C@@H](C)c3ccc(F)cc3)C2=O)ccc1-n1cnc(C)c1 | 955 | 21 |  |
| CCN1CCCC(c2ccc(F)cc2)N2C(=O)/C(=C/c3ccc(-n4cnc(C)c4)c(OC)c3)N=C12 (single isomer, unassigned; (-)) [listing 1 of 2 here] | 73 |  | AUC(0-t) at 6 h [2]: 16.9 µM·h; Kp at 6 h [3]: 0.3; concentration at 6 h [4]: 275 ng/g; Cmax [5]: 4.2 µM; Activity (Rattus norvegicus [6]): 8% |
| COc1cc(Cc2c[nH]c(=N)n([C@@H](C)c3ccc(F)cc3)c2=O)ccc1-n1cnc(C)c1 | 446 |  |  |
| COc1cc(/C=C2\N=C3NCCCC(c4ccc(F)cc4)N3C2=O)ccc1-n1cnc(C)c1 (racemic) | 503 | 40 |  |
| COc1cc(/C=C2\NC(=O)N([C@@H](C)c3ccc(F)cc3)C2=O)ccc1-n1cnc(C)c1 | 163 | 141 |  |
| CCN1CCCC(c2ccc(F)cc2)N2C(=O)/C(=C/c3ccc(-n4cnc(C)c4)c(OC)c3)N=C12 (single isomer, unassigned; (-)) [listing 2 of 2 here] |  | 215 |  |
| COc1cc(/C=C2\CCCN([C@@H](C)c3ccc(F)cc3)C2=O)ccc1-n1cnc(C)c1 |  |  | AUC(0-t) at 6 h [7]: 60.4 µM·h |
| CCN1CCC(c2ccc(F)cc2)N2C(=O)/C(=C/c3ccc(-n4cnc(C)c4)c(OC)c3)N=C12 (single isomer, unassigned; (+)) | 85 | 71 |  |
| COc1cc(/C=C2\N=C(NC3CC3)N([C@@H](C)c3ccc(F)cc3)C2=O)ccc1-n1cnc(C)c1 | 287 | 136 |  |
| COc1cc(/C=C2\N=C(N)N([C@H](C)c3ccc(F)cc3)C2=O)ccc1-n1cnc(C)c1 | 94 | 65 |  |
| CCNC1=N/C(=C\c2ccc(-n3cnc(C)c3)c(OC)c2)C(=O)N1Cc1ccc(F)cc1 | 72 | 104 |  |
| CCCCNC1=N/C(=C\c2ccc(-n3cnc(C)c3)c(OC)c2)C(=O)N1[C@H](C)c1ccc(F)cc1 | 92 | 42 |  |
| COc1cc(/C=C2\N=C3NCC(c4ccc(F)cc4)N3C2=O)ccc1-n1cnc(C)c1 (racemic) | 135 | 117 |  |
| CCCCNC1=N/C(=C\c2ccc(-n3cnc(C)c3)c(OC)c2)C(=O)N1Cc1ccc(F)cc1 | 85 | 70 | AUC(0-t) at 6 h [2]: 10 µM·h; Cmax [11]: 2.3 µM; Kp at 6 h [3]: 0.7; concentration at 6 h [4]: 449 ng/g; concentration (Brain): 5.9 µM; concentration (Plasma): 7.1 µM; Activity (Rattus norvegicus [12]): 10%; Activity (Rattus norvegicus [13]): 38% |
| COc1cc(/C=C2/C(=O)N([C@@H](C)c3ccc(F)cc3)C(=N)NC2(C)C)ccc1-n1cnc(C)c1 | > 20000 |  |  |
| COc1cc(/C=C2\N=C(NCCO)N([C@@H](C)c3ccc(F)cc3)C2=O)ccc1-n1cnc(C)c1 | 218 | 79 |  |
| COc1cc(/C=C2\N=C(N)N(Cc3ccc(F)cc3)C2=O)ccc1-n1cnc(C)c1 | 144 | 139 |  |

Second part, led by results:

| IC50 (Gamma-secretase) [nM] | Ratio [1] | SMILES | also measured |
| --- | --- | --- | --- |
| 117 |  | CCN1CCCC(c2ccc(F)cc2)N2C(=O)/C(=C/c3ccc(-n4cnc(C)c4)c(OC)c3)N=C12 (racemic) [listing 1 of 2 here] |  |
| 91 | 200 | CCNC1=N/C(=C\c2ccc(-n3cnc(C)c3)c(OC)c2)C(=O)N1[C@H](CO)c1ccc(F)cc1 |  |
| 287 | 70 | COCCCNC1=N/C(=C\c2ccc(-n3cnc(C)c3)c(OC)c2)C(=O)N1[C@@H](C)c1ccc(F)cc1 |  |
| 220 | 97 | CCNC1=N/C(=C\c2ccc(-n3cnc(C)c3)c(OC)c2)C(=O)N1[C@@H](C)c1ccc(F)cc1 |  |
| 63 | 27 | COc1cc(/C=C2\N=C(NCCO)N([C@H](C)c3ccc(F)cc3)C2=O)ccc1-n1cnc(C)c1 |  |
| 158 | 68 | COc1cc(/C=C2\N=C(NCC3CC3)N([C@H](C)c3ccc(F)cc3)C2=O)ccc1-n1cnc(C)c1 |  |
| 322 | 55 | COc1cc(/C=C2\N=C(N)N([C@@H](C)c3ccc(F)cc3)C2=O)ccc1-n1cnc(C)c1 |  |
| 671 | 32 | COc1cc(/C=C2\N=C(N3CCCC3)N([C@@H](C)c3ccc(F)cc3)C2=O)ccc1-n1cnc(C)c1 |  |
| 3500 |  | COc1cc(/C=C2\NC(=O)N([C@H](C)c3ccc(F)cc3)C2=O)ccc1-n1cnc(C)c1 |  |
| > 20000 |  | COc1cc([C@H](O)C2CNC(=N)N([C@@H](C)c3ccc(F)cc3)C2=O)ccc1-n1cnc(C)c1 (some centres undefined) |  |
| 864 | 23 | COC1=N/C(=C\c2ccc(-n3cnc(C)c3)c(OC)c2)C(=O)N1[C@@H](C)c1ccc(F)cc1 |  |
| 88 | 159 | CCNC1=N/C(=C\c2ccc(-n3cnc(C)c3)c(OC)c2)C(=O)N1[C@H](C)c1ccc(F)cc1 | Activity (Mus musculus [8]): 80%; Activity (Mus musculus [9]): 10%; Activity (Mus musculus [10]): 12%; AUC(0-t) at 6 h [2]: 10.1 µM·h; Cmax [11]: 2.3 µM; Kp at 6 h [3]: 1.3; concentration at 6 h [4]: 914 ng/g |
| 139 | 113 | COc1cc(/C=C2\N=C(N)N([C@H](CO)c3ccc(F)cc3)C2=O)ccc1-n1cnc(C)c1 |  |
|  | 169 | CCN1CCCC(c2ccc(F)cc2)N2C(=O)/C(=C/c3ccc(-n4cnc(C)c4)c(OC)c3)N=C12 (racemic) [listing 2 of 2 here] |  |
